Active and inactive are the calls of the source. No cut-off for these calls is given here.
Legend:
Plasmodium falciparum [1] = assay: Antiplasmodial activity against chloroquine-sensitive Plasmodium falciparum D10 assessed as inhibition of parasite LDH activity after 72 hrs by spectrophotometry; type: functional, organism-based; settings: D10, 72 h
Outline: (§1)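 Asynchronous cultures (1-1.5% parasitemia, 1% final haematocrit) in human A+ RBCs were grown in RPMI 1640 with 1% AlbuMax, hypoxanthine, HEPES and glutamine, at 37 °C under 1% O₂/5% CO₂. IC50 is the mean±SD of ≥3 experiments.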

Plasmodium falciparum [2] = assay: Antiplasmodial activity against chloroquine-resistant Plasmodium falciparum W2 assessed as inhibition of parasite LDH activity after 72 hrs by spectrophotometry; type: functional, organism-based; settings: W2, 72 h; outline: as §1
Rattus norvegicus [3] = organism: Rattus norvegicus; assay: Vasodilatory activity in pre-contracted Wistar rat aortic rings; type: functional, Aorta
Outline: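 Aortic strips, endothelium removed, from male Wistar rats (180-200 g) were held in Krebs-bicarbonate at 37 °C, pH 7.4, gassed with 95% O₂/5% CO₂. After 90 min equilibration they were contracted with 1 μM phenylephrine. Cumulative concentration-response curves were run at plateau, with isometric recording. EC50 is the mean of ≥5 determinations.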

Rattus norvegicus [4] = organism: Rattus norvegicus; assay: Vasodilatory activity in pre-contracted Wistar rat aortic rings in presence of 1 uM ODQ; type: functional, Aorta
Outline: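 Endothelium-denuded aortic strips from male Wistar rats (180-200 g) were kept in Krebs-bicarbonate at 37 °C, pH 7.4. ODQ at 1 μM was added 5 min before contraction with 1 μM phenylephrine. Cumulative relaxation curves were recorded isometrically. EC50 is the mean of ≥5 determinations.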

Plasmodium berghei [5] = assay: Antiplasmodial activity against Plasmodium berghei ANKA infected in C57BL/6 mouse assessed as reduction in parasitemia at 1 mg, ip daily for 5 days measured after 72 hrs relative to control; type: functional, organism-based
Plasmodium berghei [6] = assay: Antiplasmodial activity against Plasmodium berghei ANKA infected in C57BL/6 mouse assessed as mouse survival 1.15 mg, ip daily for 5 days relative to control; type: functional, organism-based
Outline: (§2)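 C57BL/6 mice aged 6-8 weeks were infected ip with 1x10⁶ PbA-GFP parasitized red blood cells. Parasitemia, motor behaviour, rectal temperature and weight were checked from day 5. Treatment began at late-stage CM, defined by neurological signs (ataxia, paralysis, poor righting, seizures, roll-over, coma). Doses were 100 μL ip daily for 5 days: 1.4 mg in 20% DMSO/20% PEG400/60% saline, 1.15 mg in saline.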

Plasmodium berghei [7] = assay: Antiplasmodial activity against Plasmodium berghei ANKA infected in C57BL/6 mouse assessed as reduction in parasitemia at 1.15 mg, ip daily for 5 days measured upto 24 hrs relative to control; type: functional, organism-based; outline: as §2
Plasmodium berghei [8] = assay: Antiplasmodial activity against Plasmodium berghei ANKA infected in C57BL/6 mouse assessed as reduction in parasitemia at 1.15 mg, ip daily for 5 days measured after 72 hrs relative to control; type: functional, organism-based; outline: as §2
Plasmodium berghei [9] = assay: Antiplasmodial activity against Plasmodium berghei ANKA infected in C57BL/6 mouse assessed as mouse survival at 1.4 mg, ip daily for 5 days relative to control; type: functional; outline: as §2
Plasmodium berghei [10] = assay: Antiplasmodial activity against Plasmodium berghei ANKA infected in C57BL/6 mouse assessed as mouse survival at 1 mg, ip daily for 5 days relative to control; type: functional
Plasmodium berghei [11] = assay: Antiplasmodial activity against Plasmodium berghei ANKA infected in C57BL/6 mouse assessed as reduction in parasitemia at 1.4 mg, ip daily for 5 days measured upto 24 hrs relative to control; type: functional; design: scale not given: the % may be the effect or the level left; outline: as §2
Plasmodium berghei [12] = assay: Antiplasmodial activity against Plasmodium berghei ANKA infected in C57BL/6 mouse assessed as reduction in parasitemia at 1 mg, ip daily for 5 days measured upto 24 hrs relative to control; type: functional; design: scale not given: the % may be the effect or the level left
Plasmodium berghei [13] = assay: Antiplasmodial activity against Plasmodium berghei ANKA infected in C57BL/6 mouse assessed as reduction in parasitemia at 1.4 mg, ip daily for 5 days measured after 72 hrs relative to control; type: functional, organism-based; outline: as §2
[14] = Rattus norvegicus, Aorta, read-out: EC50

Structure (SMILES): O=[N+]([O-])OCC1CCN(Cc2cc(Nc3ccnc4cc(Cl)ccc34)ccc2O)CC1
- IC50 (Plasmodium falciparum [1]): 19 nM
- IC50 (Plasmodium falciparum [2]): 28 nM
- EC50 (Rattus norvegicus [3]; [14]): 100 nM
- EC50 (Rattus norvegicus [4]; [14]): > 30 µM

Structure (SMILES): CCN(CC)Cc1cc(Nc2ccnc3cc(Cl)ccc23)ccc1O.Cl
- IC50 (Plasmodium falciparum [1]): 12 nM
- IC50 (Plasmodium falciparum [2]): 16 nM
- EC50 (Rattus norvegicus [3]): Not Active
- EC50 (Rattus norvegicus [4]): Not Active
- Activity (Plasmodium berghei [5]): Active

Structure (SMILES): CN(C)CCCOc1no[n+]([O-])c1S(=O)(=O)c1ccccc1
- IC50 (Plasmodium falciparum [1]): > 5000 nM
- IC50 (Plasmodium falciparum [2]): > 5000 nM
- EC50 (Rattus norvegicus [3]; [14]): 14300 nM
- EC50 (Rattus norvegicus [4]; [14]): > 10 µM

Structure (SMILES): CN(C)CCCOc1no[n+]([O-])c1-c1ccccc1
- IC50 (Plasmodium falciparum [1]): > 5000 nM
- IC50 (Plasmodium falciparum [2]): 4940 nM
- EC50 (Rattus norvegicus [3]; [14]): 30 nM

Structure (SMILES): CCN(CCCCC(CO[N+](=O)[O-])O[N+](=O)[O-])Cc1cc(Nc2ccnc3cc(Cl)ccc23)ccc1O (stereo not given)
- IC50 (Plasmodium falciparum [1]): 38 nM
- IC50 (Plasmodium falciparum [2]): 21 nM
- EC50 (Rattus norvegicus [3]; [14]): 220 nM
- EC50 (Rattus norvegicus [4]; [14]): > 30 µM
- Survival (Plasmodium berghei [6]): inactive
- Activity (Plasmodium berghei [7]): inactive
- Activity (Plasmodium berghei [8]): Active
- Activity (Plasmodium berghei [5]): Active

Structure (SMILES): O=[N+]([O-])OCCCN1CCN(Cc2cc(Nc3ccnc4cc(Cl)ccc34)ccc2O)CC1
- IC50 (Plasmodium falciparum [1]): 18 nM
- IC50 (Plasmodium falciparum [2]): 34 nM
- EC50 (Rattus norvegicus [3]; [14]): 79 nM
- EC50 (Rattus norvegicus [4]; [14]): 3.6 µM

Structure (SMILES): O=[N+]([O-])OCC1CCNCC1
- IC50 (Plasmodium falciparum [1]): > 5000 nM
- IC50 (Plasmodium falciparum [2]): > 5000 nM

Structure (SMILES): CCN(CCOc1no[n+]([O-])c1-c1ccccc1)Cc1cc(Nc2ccnc3cc(Cl)ccc23)ccc1O
- IC50 (Plasmodium falciparum [1]): 23 nM
- IC50 (Plasmodium falciparum [2]): 24 nM
- EC50 (Rattus norvegicus [3]; [14]): 1200 nM
- EC50 (Rattus norvegicus [4]; [14]): > 10 µM

Structure (SMILES): O=[N+]([O-])OCCN1CCN(Cc2cc(Nc3ccnc4cc(Cl)ccc34)ccc2O)CC1
- IC50 (Plasmodium falciparum [1]): 55 nM
- IC50 (Plasmodium falciparum [2]): 138 nM
- EC50 (Rattus norvegicus [3]; [14]): 120 nM
- EC50 (Rattus norvegicus [4]; [14]): 6.5 µM

Structure (SMILES): O=[N+]([O-])OCCC1CCN(Cc2cc(Nc3ccnc4cc(Cl)ccc34)ccc2O)CC1
- IC50 (Plasmodium falciparum [1]): 19 nM
- IC50 (Plasmodium falciparum [2]): 25 nM
- EC50 (Rattus norvegicus [3]; [14]): 100 nM
- EC50 (Rattus norvegicus [4]; [14]): > 30 µM

Structure (SMILES): CCNCCCCCCO[N+](=O)[O-]
- IC50 (Plasmodium falciparum [1]): > 5000 nM
- IC50 (Plasmodium falciparum [2]): > 5000 nM

Structure (SMILES): O=[N+]([O-])OCCCN1CCNCC1
- IC50 (Plasmodium falciparum [1]): > 5000 nM
- IC50 (Plasmodium falciparum [2]): > 5000 nM

Structure (SMILES): CCN(CCOc1no[n+]([O-])c1S(=O)(=O)c1ccccc1)Cc1cc(Nc2ccnc3cc(Cl)ccc23)ccc1O.Cl.Cl.Cl
- IC50 (Plasmodium falciparum [1]): 46 nM
- IC50 (Plasmodium falciparum [2]): 152 nM
- EC50 (Rattus norvegicus [3]; [14]): 17 nM
- EC50 (Rattus norvegicus [4]; [14]): 1 µM
- Survival (Plasmodium berghei [9]): 23%
- Survival (Plasmodium berghei [10]): 8%
- Activity (Plasmodium berghei [11]): 76%
- Activity (Plasmodium berghei [12]): 72%
- Activity (Plasmodium berghei [13]): Active
- Activity (Plasmodium berghei [8]): Active
- Activity (Plasmodium berghei [5]): Active

Structure (SMILES): O=[N+]([O-])OCCCNCc1cc(Nc2ccnc3cc(Cl)ccc23)ccc1O
- IC50 (Plasmodium falciparum [1]): 27 nM
- IC50 (Plasmodium falciparum [2]): 62 nM
- EC50 (Rattus norvegicus [3]; [14]): 420 nM
- EC50 (Rattus norvegicus [4]; [14]): 11 µM

Structure (SMILES): O=[N+]([O-])OCCC1CCNCC1
- IC50 (Plasmodium falciparum [1]): > 5000 nM
- IC50 (Plasmodium falciparum [2]): > 5000 nM

Structure (SMILES): O=[N+]([O-])OCCN1CCNCC1
- IC50 (Plasmodium falciparum [1]): > 5000 nM
- IC50 (Plasmodium falciparum [2]): > 5000 nM

Structure (SMILES): CCN(CCCCCCO[N+](=O)[O-])Cc1cc(Nc2ccnc3cc(Cl)ccc23)ccc1O
- IC50 (Plasmodium falciparum [1]): 31 nM
- IC50 (Plasmodium falciparum [2]): 28 nM
- EC50 (Rattus norvegicus [3]; [14]): 450 nM
- EC50 (Rattus norvegicus [4]; [14]): > 30 µM

Structure (SMILES): CCNCCCCC(CO[N+](=O)[O-])O[N+](=O)[O-] (stereo not given)
- IC50 (Plasmodium falciparum [1]): > 5000 nM
- IC50 (Plasmodium falciparum [2]): > 5000 nM

Structure (SMILES): CCN(CCCO[N+](=O)[O-])Cc1cc(Nc2ccnc3cc(Cl)ccc23)ccc1O
- IC50 (Plasmodium falciparum [1]): 27 nM
- IC50 (Plasmodium falciparum [2]): 31 nM
- EC50 (Rattus norvegicus [3]; [14]): 450 nM
- EC50 (Rattus norvegicus [4]; [14]): 3.3 µM
